Source: ChEMBL document CHEMBL3286173, “Graphite catalyzed solvent free synthesis of dihydropyrimidin-2(1H)-ones/thiones and their antidiabetic activity” (Bioorg Med Chem Lett, 2014)
One block for each compound: values may come before it.

How the values were obtained:
[1] = biological target: T1, Pancreatic alpha-amylase (Sus scrofa) (UniProt P00690); settings: 100 mg/ml
T1 sequence (whole entry): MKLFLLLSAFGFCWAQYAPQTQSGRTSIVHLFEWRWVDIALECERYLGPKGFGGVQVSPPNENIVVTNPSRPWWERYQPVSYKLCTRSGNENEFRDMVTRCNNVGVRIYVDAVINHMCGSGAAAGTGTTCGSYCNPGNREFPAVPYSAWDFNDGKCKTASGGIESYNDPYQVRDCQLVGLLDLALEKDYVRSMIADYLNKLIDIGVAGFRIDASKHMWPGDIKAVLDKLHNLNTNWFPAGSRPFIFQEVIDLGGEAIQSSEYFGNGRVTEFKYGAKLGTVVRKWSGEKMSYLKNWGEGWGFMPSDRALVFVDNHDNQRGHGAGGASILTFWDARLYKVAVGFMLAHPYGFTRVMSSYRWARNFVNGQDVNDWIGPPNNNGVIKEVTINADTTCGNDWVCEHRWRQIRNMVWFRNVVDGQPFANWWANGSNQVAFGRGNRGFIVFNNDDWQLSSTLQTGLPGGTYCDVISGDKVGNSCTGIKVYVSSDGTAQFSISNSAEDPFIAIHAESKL

[2] = biological target: T1, Pancreatic alpha-amylase (Sus scrofa); assay: Inhibition pig alpha-amylase at 50 to 300 ug/ml pretreated for 30 mins followed by addition of 1% starch for 10 mins by spectrometer
How it was run: (§1)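 PBS containing 1% starch was then added for 10 min at 37°C. The reaction was stopped with DNSA in a boiling bath for 10 min, and OD was read at 540 nm against a 0.2% maltose reference. Acarbose was the positive control. Runs were in triplicate with SD, giving % inhibition relative to an uninhibited control.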

[3] = biological target: T1, Pancreatic alpha-amylase (Sus scrofa); assay: Inhibition pig alpha-amylase at 300 ug/ml pretreated for 30 mins followed by addition of 1% starch for 10 mins by spectrometer
How it was run: as §1, with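 “Porcine pancreatic α-amylase (1.28 mg in 25 ml PBS) was preincubated with compounds in methanol (50, 150 or 300 µg/ml) at 37°C for 30 min. PBS” for “PBS”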

SMILES: CCOC(=O)C1=C(C)NC(=O)NC1c1ccc(OC)cc1 (configuration not stated)
inhibition [2]: 0%

SMILES: CCOC(=O)C1=C(C)NC(=O)NC1c1ccc(F)cc1 (configuration not stated)
inhibition [2]: 63.8%

SMILES: CCOC(=O)C1=C(C)NC(=S)NC1c1cccc(OC)c1 (configuration not stated)
inhibition [2]: 0%

SMILES: CCOC(=O)C1=C(C)NC(=O)NC1c1ccc2c(c1)OCO2 (configuration not stated)
inhibition [2]: 0%

SMILES: CCOC(=O)C1=C(C)NC(=O)NC1c1ccccc1F (configuration not stated)
inhibition [2]: 0%

SMILES: CCOC(=O)C1=C(C)NC(=S)NC1c1ccccc1 (configuration not stated)
inhibition [3]: 97.2%

SMILES: CCOC(=O)C1=C(C)NC(=O)NC1c1cccc([N+](=O)[O-])c1 (configuration not stated)
inhibition [2]: 26.5%

Now from value to compound:

inhibition [1]: 100%
SMILES: C[C@H]1O[C@H](O[C@H]2[C@H](O)[C@@H](O)[C@@H](O[C@H]3[C@H](O)[C@@H](O)C(O)O[C@@H]3CO)O[C@@H]2CO)[C@H](O)[C@@H](O)[C@@H]1N[C@H]1C=C(CO)[C@@H](O)[C@H](O)[C@H]1O (some centres not stated)

inhibition [2]: 66.5%
SMILES: CCOC(=O)C1=C(C)NC(=S)NC1c1ccc(OC)cc1 (configuration not stated)

inhibition [2]: 0%
SMILES: CCOC(=O)C1=C(C)NC(=O)NC1c1ccccc1 (configuration not stated)

inhibition [2]: 0%
SMILES: CCOC(=O)C1=C(C)NC(=S)N[C@H]1c1cccc(O)c1

inhibition [2]: 0%
SMILES: CCOC(=O)C1=C(C)NC(=O)NC1c1ccc([N+](=O)[O-])cc1 (configuration not stated)
